Source: ChEMBL document CHEMBL3797104, “Triazole tethered C5-curcuminoid-coumarin based molecular hybrids as novel antitubulin agents: Design, synthesis, biological investigation and docking studies” (Eur J Med Chem, 2016)

Assays:
[1] = Cytotoxicity against human HCT116 cells assessed as growth inhibition at 50 uM after 48 hrs by SRB assay; format: functional; details: HCT-116, 48 h, read-out: GI
Procedure, shortened: (§1)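 Single-concentration screen at 50 µM. Cells grew 24 h at 37 °C, then had 48 h exposure in complete medium.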

[2] = Cytotoxicity against human COLO205 cells assessed as growth inhibition at 50 uM after 48 hrs by SRB assay; format: functional; details: COLO 205, 48 h, read-out: GI; procedure, shortened: as §1
[3] = Cytotoxicity against human THP1 cells assessed as growth inhibition at 50 uM after 48 hrs by SRB assay; format: functional; details: THP-1, 48 h, read-out: GI; procedure, shortened: as §1
[4] = Cytotoxicity against human PC3 cells assessed as growth inhibition at 50 uM after 48 hrs by SRB assay; format: functional; details: PC-3, 48 h, read-out: GI; procedure, shortened: as §1
[5] = Cytotoxicity against human COLO205 cells after 48 hrs by SRB assay; format: functional, cell-based; details: COLO 205, 48 h
Procedure, shortened: (§2)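 SRB assay in 96-well plates. Cells were seeded and grown 24 h at 37 °C in a CO2 incubator, then given test material in complete medium for a further 48 h. Cells were fixed with cold 50% TCA for 1 h at 4 °C, stained 30 min with 0.4% SRB in 1% acetic acid, and washed with […]. IC50 was taken from multi-concentration testing, run only for hybrids giving >70% inhibition at 50 µM in at least one line.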

[6] = Cytotoxicity against human THP1 cells after 48 hrs by SRB assay; format: functional, cell-based; details: THP-1, 48 h; procedure, shortened: as §2
[7] = Cytotoxicity against human HCT116 cells after 48 hrs by SRB assay; format: functional, cell-based; details: HCT-116, 48 h; procedure, shortened: as §2
Tubulin = assay: Inhibition of tubulin (unknown origin) polymerization measured after 1 hr by ELISA plate reader analysis; format: protein-complex assay, Homo sapiens
Procedure, shortened: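 Kit-based turbidity assay using tubulin (10 mg in general tubulin buffer with GTP). Compounds were diluted from DMSO stocks, preincubated 2 min at 37 °C in general tubulin buffer, then tubulin diluted in polymerization buffer (general and glycerol tubulin buffers plus GTP) was added. Absorbance at 340 nm was read after 1 h at 37 °C.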

Structure (SMILES): COc1cc(/C=C/C(=O)/C=C/c2cccc3ccccc23)ccc1OCc1cn(CCOc2cc(=O)oc3ccccc23)nn1
- inhibition of growth at 50 µM [1]: 83%
- inhibition of growth at 50 µM [2]: 85%
- inhibition of growth at 50 µM [3]: 89%
- inhibition of growth at 50 µM [4]: 20%
- IC50 [5]: 9.95 µM
- IC50 [6]: 4480 nM
- IC50 [7]: 6.54 µM
- IC50 (Tubulin): 7650 nM

Structure (SMILES): COc1ccc(/C=C/C(=O)/C=C/c2ccc(OCc3cn(CCOc4cc(=O)oc5ccccc45)nn3)c(OC)c2)cc1OC
- inhibition of growth at 50 µM [1]: 82%
- inhibition of growth at 50 µM [2]: 80%
- inhibition of growth at 50 µM [3]: 90%
- inhibition of growth at 50 µM [4]: 19%
- IC50 [5]: 6.78 µM
- IC50 [6]: 2340 nM
- IC50 [7]: 4.71 µM
- IC50 (Tubulin): 2880 nM

Structure (SMILES): COc1cc(/C=C/C(=O)/C=C/c2cc(OC)c(OC)c(OC)c2)ccc1OCc1cn(CCOc2cc(=O)oc3ccccc23)nn1
- inhibition of growth at 50 µM [1]: 89%
- inhibition of growth at 50 µM [2]: 86%
- inhibition of growth at 50 µM [3]: 99%
- inhibition of growth at 50 µM [4]: 22%
- IC50 [5]: 4.68 µM
- IC50 [6]: 820 nM
- IC50 [7]: 2.21 µM
- IC50 (Tubulin): 1550 nM
